Assay results taken from ChEMBL document CHEMBL1155425, “Synthesis and antitumor activity of 1-mesityl-3-(2-naphthoylmethano)-1H-imidazolium bromide” (Bioorg Med Chem Lett, 2010).

Experiments:
Mus musculus = assay: Acute toxicity in human A549 cells xenografted mouse at 10 to 80 mg/kg; assay type: organism-based; set-up: dose 10-80 mg/kg; conditions: in vivo
[1] = Selectivity ratio of IC50 for human A549 cells to IC50 for human Raji cells; assay type: functional
[2] = Selectivity ratio of IC50 for human A549 cells to IC50 for human Hep2 cells; assay type: functional
A549 [3] = assay: Antitumor activity against human A549 cells xenografted in nude mouse assessed as increase in tumor volume at 4 mg/kg, ip administered every 2 days for 19 days measured on day 19 postimplantation relative to tumor volume on day of implantation; assay type: functional; conditions: route intraperitoneal
How it was run: (§1)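 Nude mice implanted s.c. in right flank with A549 cells (2 × 10⁷ cells/mL) on day 0. Treatment began at mean tumor ~100 mm³ (day 1). Compound in 0.5% CMC-Na given ip every 2 days for 19 days, 0.2 mL per 20 g body weight; cisplatin 1 mg/kg as reference. Caliper volume (W² × L)/2, expressed as RTV = TVn/TV₁.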

K562 [4] = assay: Cytotoxicity in human K562 cells after 48 hrs by MTT assay; assay type: functional, cell-based; conditions: K562, 48 h
How it was run: (§2)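 Cells grown at 37 °C, 5% CO₂, in RPMI 1640 with 10% fetal serum. Exposed 48 h to compound at 0.1–100 µg/mL. Viability by MTT, absorbance at 570 nm. IC50 is the concentration giving 50% reduction in absorbance versus untreated cells; triplicate tests.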

SMMC-7721 = assay: Cytotoxicity in human SMMC7721 cells after 48 hrs by MTT assay; assay type: functional, cell-based; conditions: SMMC-7721, 48 h; how it was run: as §2
EJ = assay: Cytotoxicity in human EJ cells after 48 hrs by MTT assay; assay type: functional, cell-based; how it was run: as §2
HEp-2 = assay: Cytotoxicity in human Hep2 cells after 48 hrs by MTT assay; assay type: functional, cell-based; conditions: HEp-2, 48 h; how it was run: as §2
A549 [5] = assay: Cytotoxicity in human A549 cells after 48 hrs by MTT assay; assay type: functional, cell-based; conditions: A549, 48 h; how it was run: as §2
HepG2 = assay: Cytotoxicity in human HepG2 cells after 48 hrs by MTT assay; assay type: functional, cell-based; conditions: HepG2, 48 h; how it was run: as §2
Raji = assay: Cytotoxicity in human Raji cells after 48 hrs by MTT assay; assay type: functional, cell-based; how it was run: as §2
K562 [6] = assay: Induction of apoptosis in human K562 cells at 2 ug/ml after 24 hrs by Annexin-V-FITC/PI double labelled cytometry; assay type: functional
How it was run: (§3)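 K562 cells (1 × 10⁶/mL) treated 24 h, then resuspended in binding buffer. Stained with Annexin V-FITC and PI for 15 min at room temperature in the dark, diluted in binding buffer, analyzed by flow cytometry. Apoptosis rate given as mean ± S.D. of at least three independent experiments.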

K562 [7] = assay: Induction of apoptosis in human K562 cells at 10 ug/ml after 24 hrs by Annexin-V-FITC/PI double labelled cytometry; assay type: functional; how it was run: as §3
K562 [8] = assay: Cell cycle arrest in human K562 cells assessed as accumulation at G1 phase at 2 ug/ml after 24 hrs by flow cytometry; assay type: functional
How it was run: (§4)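 K562 cells, synchronized, treated 24 h. Trypsinized, washed in PBS, fixed overnight in ice-cold 70% EtOH. Treated with RNase A 100 µg/mL at 37 °C for 30 min, then stained with propidium iodide (final 50 µg/mL). 20,000 cells analyzed by flow cytometry for DNA content; phase percentages representative of three independent experiments.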

K562 [9] = assay: Cell cycle arrest in human K562 cells assessed as accumulation at S phase at 2 ug/ml after 24 hrs by flow cytometry; assay type: functional; how it was run: as §4
K562 [10] = assay: Cell cycle arrest in human K562 cells assessed as accumulation at G2/M phase at 2 ug/ml after 24 hrs by flow cytometry; assay type: functional; how it was run: as §4
K562 [11] = assay: Cell cycle arrest in human K562 cells assessed as accumulation at G1 phase at 10 ug/ml after 24 hrs by flow cytometry; assay type: functional; how it was run: as §4
K562 [12] = assay: Cell cycle arrest in human K562 cells assessed as accumulation at S phase at 10 ug/ml after 24 hrs by flow cytometry; assay type: functional; how it was run: as §4
K562 [13] = assay: Cell cycle arrest in human K562 cells assessed as accumulation at G2/M phase at 10 ug/ml after 24 hrs by flow cytometry; assay type: functional; how it was run: as §4
A549 [14] = assay: Antitumor activity against human A549 cells xenografted in nude mouse assessed as increase in tumor volume at 8 mg/kg, ip administered every 2 days for 19 days measured on day 19 postimplantation relative to tumor volume on day of implantation; assay type: functional; conditions: route intraperitoneal; how it was run: as §1

Question: Which Activity (Mus musculus) does the source give for `Cc1cc(C)c(-n2cc[n+](CC(=O)c3ccc4ccccc4c3)c2)c(C)c1.[Br-]` here?
Answer: Non-toxic

Question: And the “Ratio IC50” value [1]?
Answer: 8

Question: And the “Ratio IC50” value [2]?
Answer: 8

Question: And the “fold change (FC)” value (A549 [3])?
Answer: 5.3

Question: What about the IC50 (K562 [4]) of the same compound?
Answer: 1.7 µg/mL

Question: What about the IC50 (SMMC-7721) of the same compound?
Answer: 1.8 µg/mL

Question: What about the IC50 (EJ) of the same compound?
Answer: 1.2 µg/mL

Question: What about the IC50 (HEp-2) of the same compound?
Answer: 0.3 µg/mL

Question: And the IC50 (A549 [5])?
Answer: 5 µg/mL

Question: What about the IC50 (HepG2) of the same compound?
Answer: 2.2 µg/mL

Question: What about the IC50 (Raji) of the same compound?
Answer: 0.7 µg/mL

Question: And the Activity (K562 [6])?
Answer: 8.1%

Question: What about the Activity (K562 [7]) of the same compound?
Answer: 15.5%

Question: And the Activity (K562 [8])?
Answer: 40%

Question: And the Activity (K562 [9])?
Answer: 45%

Question: And the Activity (K562 [10])?
Answer: 16%

Question: What about the Activity (K562 [11]) of the same compound?
Answer: 56%

Question: And the Activity (K562 [12])?
Answer: 26%

Question: What about the Activity (K562 [13]) of the same compound?
Answer: 19%

Question: What about the “fold change (FC)” value (A549 [14]) of the same compound?
Answer: 3.1
